Reference: ChEMBL document CHEMBL1155063 (Bioorg Med Chem, 2008)

Columns and labels:
K562 = experiment: Cytotoxicity against human K562 cells at 10 uM after 48 hrs by MTT assay; type: functional; conditions: K562, 48 h
Procedure, shortened: (§1)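 Single-dose screen on the NCI 60-cell-line panel, run to the Developmental Therapeutics Program protocol (one-dose mean graph). Each value is the growth percentage of treated cells against untreated control cells.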

SF-539 = experiment: Cytotoxicity against human SF539 cells at 10 uM after 48 hrs by MTT assay; type: functional; conditions: SF-539, 48 h, values are per cent of control; procedure, shortened: as §1
SK-MEL-2 = experiment: Cytotoxicity against human SK-MEL-2 cells at 10 uM after 48 hrs by MTT assay; type: functional; conditions: SK-MEL-2, 48 h, values are per cent of control; procedure, shortened: as §1
HCT-116 = experiment: Growth percent of human HCT116 cells at 10 uM after 48 hrs by MTT assay; conditions: HCT-116, 48 h
HL-60 = experiment: Cytotoxicity against human HL60 cells at 10 uM after 48 hrs by MTT assay; type: functional; conditions: HL-60, 48 h; procedure, shortened: as §1
KM12 = experiment: Cytotoxicity against human KM12 cells at 10 uM after 48 hrs by MTT assay; type: functional; conditions: KM12, 48 h; procedure, shortened: as §1
Hs-578T = experiment: Cytotoxicity against human HS578T cells at 10 uM after 48 hrs by MTT assay; type: functional; conditions: values are per cent of control; procedure, shortened: as §1
SNB-19 = experiment: Cytotoxicity against human SNB19 cells at 10 uM after 48 hrs by MTT assay; type: functional; conditions: SNB-19, 48 h, values are per cent of control; procedure, shortened: as §1
U-251 = experiment: Cytotoxicity against human U251 cells at 10 uM after 48 hrs by MTT assay; type: functional; conditions: U-251, 48 h, values are per cent of control
Procedure, shortened: (§2)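 Single-dose screen in the NCI 60-cell-line panel, run according to the Developmental Therapeutics Program protocol (one-dose mean graph). The result is the growth percentage of treated cells relative to untreated control cells.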

OVCAR-5 = experiment: Cytotoxicity against human OVCAR5 cells at 10 uM after 48 hrs by MTT assay; type: functional; conditions: OVCAR-5, 48 h; procedure, shortened: as §1
NCI-H322M = experiment: Cytotoxicity against human NCI-H322M cells at 10 uM after 48 hrs by MTT assay; type: functional; procedure, shortened: as §1
[1] = target: T1, Telomerase reverse transcriptase (Homo sapiens, UniProt O14746); experiment: Effect on human TERT expressed in H1299 cells at 100 uM after 24 hrs by SEAP assay relative to control
SK-MEL-5 = experiment: Cytotoxicity against human SK-MEL-5 cells at 10 uM after 48 hrs by MTT assay; type: functional; conditions: SK-MEL-5, 48 h, values are per cent of control; procedure, shortened: as §1
HOP-62 = experiment: Cytotoxicity against human HOP62 cells at 10 uM after 48 hrs by MTT assay; type: functional; conditions: HOP-62, 48 h; procedure, shortened: as §1
PC-3 = experiment: Cytotoxicity against human PC3 cells at 10 uM after 48 hrs by MTT assay; type: functional; conditions: PC-3, 48 h, values are per cent of control; procedure, shortened: as §1
NCI-H522 = experiment: Growth percent of human NCI-H522 cells at 10 uM after 48 hrs by MTT assay; conditions: NCI-H522, 48 h
SK-MEL-28 = experiment: Cytotoxicity against human SK-MEL-28 cells at 10 uM after 48 hrs by MTT assay; type: functional; conditions: SK-MEL-28, 48 h, values are per cent of control; procedure, shortened: as §1
[2] = Cytotoxicity against human TERT immortalized BJ1 cells at 100 uM after 48 hrs by MTT assay relative to control; type: cell-based, BJ
Procedure, shortened: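 hTERT-immortalized BJ1 fibroblasts were grown in DMEM with 10% FCS, 1 mM pyruvate and 4 mM […]. Cells (about 2 × 10^3 per well) were seeded and held 24 h at 37 °C. Compounds were freshly dissolved in DMSO, diluted into medium and left on the cells 48 h. MTT was added for 4 h, then SDS/DMF lysis buffer for 16 h. Absorbance was read at 550 nm and expressed relative to untreated cells (100%).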

Malme-3M = experiment: Cytotoxicity against human MALME3M cells at 10 uM after 48 hrs by MTT assay; type: functional; conditions: values are per cent of control; procedure, shortened: as §1
MCF7 = experiment: Cytotoxicity against human MCF7 cells at 10 uM after 48 hrs by MTT assay; type: functional; conditions: MCF7, 48 h, values are per cent of control; procedure, shortened: as §1
A498 = experiment: Cytotoxicity against human A498 cells at 10 uM after 48 hrs by MTT assay; type: functional; conditions: A498, 48 h; procedure, shortened: as §1
[3] = target: T1, Telomerase reverse transcriptase; experiment: Effect on human TERT expressed in H1299 cells at 10 uM after 24 hrs by SEAP assay relative to control
LOX IMVI = experiment: Cytotoxicity against human LOXIMVI cells at 10 uM after 48 hrs by MTT assay; type: functional; conditions: values are per cent of control; procedure, shortened: as §1
SW-620 = experiment: Cytotoxicity against human SW620 cells at 10 uM after 48 hrs by MTT assay; type: functional; conditions: SW-620, 48 h, values are per cent of control; procedure, shortened: as §2
OVCAR-3 = experiment: Cytotoxicity against human OVCAR-3 cells at 10 uM after 48 hrs by MTT assay; type: functional; conditions: OVCAR-3, 48 h; procedure, shortened: as §1
NCI-H226 = experiment: Cytotoxicity against human NCI-H226 cells at 10 uM after 48 hrs by MTT assay; type: functional; conditions: NCI-H226, 48 h; procedure, shortened: as §1
NCI/ADR-RES = experiment: Cytotoxicity against human NCI/ADR-RES cells at 10 uM after 48 hrs by MTT assay; type: functional; procedure, shortened: as §1
[4] = Cytotoxicity against human CAK1-1 cells at 10 uM after 48 hrs by MTT assay; type: functional; conditions: CAK1-1, 48 h; procedure, shortened: as §1
SR = experiment: Cytotoxicity against human SR cells at 10 uM after 48 hrs by MTT assay; type: functional; procedure, shortened: as §2
SF-295 = experiment: Cytotoxicity against human SF295 cells at 10 uM after 48 hrs by MTT assay; type: functional; conditions: SF-295, 48 h, values are per cent of control; procedure, shortened: as §1
COLO 205 = experiment: Cytotoxicity against human COLO205 cells at 10 uM after 48 hrs by MTT assay; type: functional; conditions: COLO 205, 48 h, values are per cent of control; procedure, shortened: as §1
HOP-92 = experiment: Cytotoxicity against human HOP92 cells at 10 uM after 48 hrs by MTT assay; type: functional; conditions: HOP-92, 48 h; procedure, shortened: as §1
SK-OV-3 = experiment: Cytotoxicity against human SKOV3 cells at 10 uM after 48 hrs by MTT assay; type: functional; conditions: SK-OV-3, 48 h; procedure, shortened: as §1
NCI-H23 = experiment: Cytotoxicity against human NCI-H23 cells at 10 uM after 48 hrs by MTT assay; type: functional; conditions: NCI-H23, 48 h; procedure, shortened: as §1
HCC 2998 = experiment: Growth percent of human HCC2998 cells at 10 uM after 48 hrs by MTT assay; conditions: HCC 2998, 48 h

T1 sequence (O14746 whole entry): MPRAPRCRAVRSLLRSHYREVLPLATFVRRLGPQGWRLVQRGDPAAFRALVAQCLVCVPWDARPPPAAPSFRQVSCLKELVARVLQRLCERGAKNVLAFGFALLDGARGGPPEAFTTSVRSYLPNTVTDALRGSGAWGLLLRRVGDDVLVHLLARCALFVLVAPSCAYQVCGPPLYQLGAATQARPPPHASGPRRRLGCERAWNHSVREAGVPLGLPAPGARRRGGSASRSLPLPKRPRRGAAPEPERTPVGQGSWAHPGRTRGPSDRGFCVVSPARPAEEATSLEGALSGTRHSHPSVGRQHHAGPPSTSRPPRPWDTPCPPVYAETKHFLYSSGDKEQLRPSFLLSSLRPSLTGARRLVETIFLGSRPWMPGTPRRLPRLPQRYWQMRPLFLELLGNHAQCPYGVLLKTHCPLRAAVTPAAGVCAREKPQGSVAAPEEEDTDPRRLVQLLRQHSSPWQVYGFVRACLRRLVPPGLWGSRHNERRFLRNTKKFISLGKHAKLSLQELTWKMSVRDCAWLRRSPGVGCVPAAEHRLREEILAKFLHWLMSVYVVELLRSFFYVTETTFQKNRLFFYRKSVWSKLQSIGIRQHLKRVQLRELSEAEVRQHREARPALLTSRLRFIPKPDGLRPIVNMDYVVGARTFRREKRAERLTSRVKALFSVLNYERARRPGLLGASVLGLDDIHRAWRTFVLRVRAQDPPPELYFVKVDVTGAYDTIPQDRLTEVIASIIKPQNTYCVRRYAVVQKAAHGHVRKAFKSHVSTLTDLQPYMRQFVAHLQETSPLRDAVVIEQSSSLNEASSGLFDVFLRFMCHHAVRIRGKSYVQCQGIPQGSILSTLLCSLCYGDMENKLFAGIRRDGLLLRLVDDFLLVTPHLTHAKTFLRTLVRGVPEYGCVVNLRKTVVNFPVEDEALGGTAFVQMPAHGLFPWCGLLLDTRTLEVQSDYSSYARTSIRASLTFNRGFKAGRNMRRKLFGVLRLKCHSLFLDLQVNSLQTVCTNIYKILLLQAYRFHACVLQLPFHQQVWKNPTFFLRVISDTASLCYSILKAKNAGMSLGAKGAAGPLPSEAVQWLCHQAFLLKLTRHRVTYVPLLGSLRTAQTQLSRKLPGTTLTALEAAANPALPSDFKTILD

Row | SMILES | growth percent at 10 µM (K562) | growth, % of control at 10 µM (SF-539) | growth, % of control at 10 µM (SK-MEL-2) | growth percent at 10 µM (HCT-116) | growth percent at 10 µM (HL-60) | growth, % of control at 10 µM (Hs-578T) | growth, % of control at 10 µM (SNB-19) | growth, % of control at 10 µM (U-251) | growth percent at 10 µM (OVCAR-5) | growth percent at 10 µM (NCI-H322M) | residual activity [1] | growth, % of control at 10 µM (SK-MEL-5) | growth percent at 10 µM (HOP-62) | growth, % of control at 10 µM (PC-3) | growth percent at 10 µM (NCI-H522) | growth, % of control at 10 µM (SK-MEL-28) | viability at 48 h, 100 µM [2] | growth, % of control at 10 µM (Malme-3M) | growth, % of control at 10 µM (MCF7) | growth percent at 10 µM (A498) | also measured
1 | CCN(CC)CCC(=O)Nc1ccc2c(c1)C(=O)c1cc(NC(=O)CCN(CC)CC)ccc1C2=O | 8.1% | 37.1% | -60.4% | -32.5% | 14% | -23.8% | 75.8% | 21.6% | 33.6% | 44.8% | 26% | 82.8% | 11.7% | 13.6% | 28% | 2.56% | 36% | 62.4% | 9.34% | -38.8% | growth, % of control at 10 µM (KM12; values are per cent of control): 21.8%; residual activity [3]: 35%; growth, % of control at 10 µM (LOX IMVI): 3.39%; growth, % of control at 10 µM (SW-620): 16.9%; growth percent at 10 µM (OVCAR-3): 10.4%; growth percent at 10 µM (NCI-H226): 49.9%; growth percent at 10 µM (NCI/ADR-RES): 59.5%; growth percent at 10 µM [4]: 3.27%; growth percent at 10 µM (SR): -0.39%; growth, % of control at 10 µM (SF-295): -19.9%; growth, % of control at 10 µM (COLO 205): -49.7%; growth percent at 10 µM (HOP-92): 9.7%; growth percent at 10 µM (SK-OV-3): 44%; growth percent at 10 µM (NCI-H23): 30.3%
2 | O=C(CCN1CCCC1)Nc1ccc2c(c1)C(=O)c1cc(NC(=O)CCN3CCCC3)ccc1C2=O | 6.4% | 33.8% | -45.2% | 10.5% | 85.8% | 5.26% | 67% | 18.2% | 18.8% | 45.8% | 17% | 56.9% | 18.8% | 21.7% | 29.2% | 15% | 39% | 47% | 13.3% | -0.91% | growth percent at 10 µM (HCC 2998): 20%; growth percent at 10 µM (KM12): 32.5%; residual activity [3]: 29%; growth, % of control at 10 µM (LOX IMVI): 30.7%; growth, % of control at 10 µM (SW-620): 20%; growth percent at 10 µM (OVCAR-3): 36.9%; growth percent at 10 µM (NCI-H226): 41.1%; growth percent at 10 µM (NCI/ADR-RES): 80.6%; growth percent at 10 µM [4]: 55.5%; growth percent at 10 µM (SR): 19.8%; growth, % of control at 10 µM (SF-295): 48.6%; growth, % of control at 10 µM (COLO 205): -29%; growth percent at 10 µM (HOP-92): 7.04%; growth percent at 10 µM (SK-OV-3): 27.1%; growth percent at 10 µM (NCI-H23): 31.5%
3 | CC(=O)Nc1ccc2c(c1)C(=O)c1cc(NC(C)=O)ccc1C2=O | 98.5% | 103% | 30.1% | 102% | 38.7% | 133% | 94.4% | 95.1% | 102% | 97.5% | 74% | 109% | 111% | 103% | 93.6% | 118% | 91% | 111% | 96.9% | 116% | growth percent at 10 µM (HCC 2998): 105%; growth percent at 10 µM (KM12): 106%; residual activity [3]: 87%; growth, % of control at 10 µM (LOX IMVI): 99%; growth, % of control at 10 µM (SW-620): 103%; growth percent at 10 µM (OVCAR-3): 111%; growth percent at 10 µM (NCI/ADR-RES): 114%; growth percent at 10 µM [4]: 105%; growth percent at 10 µM (SR): 3.61%; growth, % of control at 10 µM (SF-295): 103%; growth, % of control at 10 µM (COLO 205): 120%; growth percent at 10 µM (HOP-92): 101%; growth percent at 10 µM (SK-OV-3): 101%; growth percent at 10 µM (NCI-H23): 94.2%
